ZTA DNA inh: ZTA (EBV) inhibition in EBNA-1 counter-screen; P03206; inhibition, % at 11 µM; ZTA-DNA binding, fluorescence polarization; 320,000 compounds, 0.15% hits; in the data active = inhibition above about 33%
Target sequence (P03206 whole entry, looked up): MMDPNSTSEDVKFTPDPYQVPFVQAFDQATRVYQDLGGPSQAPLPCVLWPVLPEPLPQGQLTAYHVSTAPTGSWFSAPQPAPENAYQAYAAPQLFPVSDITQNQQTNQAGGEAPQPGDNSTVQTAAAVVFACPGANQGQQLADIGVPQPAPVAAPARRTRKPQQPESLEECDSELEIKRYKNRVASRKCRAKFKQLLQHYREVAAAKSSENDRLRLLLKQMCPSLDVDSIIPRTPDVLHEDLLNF
PP1 inh: counter-screen for PP5 inhibitors: inhibitors of human PP1-alpha. P62136. purified PP1alpha, OMFP fluorescence. 320,000 compounds, 0.9% hits. inhibition, % at 6.7 µM;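 active = inhibition above the mean inhibition of all tested compounds plus 3 SD, computed separately for each screening campaign, cut at about 15% in these data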
Target sequence (P62136 whole entry, looked up): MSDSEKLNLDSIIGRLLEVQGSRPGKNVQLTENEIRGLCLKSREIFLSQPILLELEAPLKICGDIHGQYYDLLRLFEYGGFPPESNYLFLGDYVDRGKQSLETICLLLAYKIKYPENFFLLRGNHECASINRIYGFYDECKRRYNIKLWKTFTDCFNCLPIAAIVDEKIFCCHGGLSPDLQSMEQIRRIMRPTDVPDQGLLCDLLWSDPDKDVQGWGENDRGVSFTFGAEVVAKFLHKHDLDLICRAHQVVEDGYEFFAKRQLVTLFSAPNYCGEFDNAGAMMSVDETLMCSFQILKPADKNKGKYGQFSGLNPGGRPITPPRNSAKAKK
core dimer inh: HCV core protein dimerization inhibition; 300,000 compounds, 0.33% hits; TR-FRET GST/Flag-core106 dimerization, 1536-well; inhibition, % at 5 µM;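 active = inhibition above the mean of all tested compounds plus 3 SD, set per screening campaign, cut at about 45% in these data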
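assay system = GST-tagged and Flag-tagged HCV core protein residues 1-106 | controls = unlabelled core106 and no-GST-core106 wells | incubation = compound-protein-antibody incubation 4 h at 22.5 °C | probe or stimulus = Eu donor and XL665 acceptor anti-tag antibodies | read-out = % inhibition based on acceptor/donor emission ratio | signal = TR-FRET 671 and 617 nm emission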
NS3 helicase inh: blocks Hepatitis C virus NS3 helicase unwinding. NS3 helicase DNA unwinding, Cy5 molecular beacon fluorescence. inhibition, % at 10.9 µM. 290,000 compounds, 0.56% hits;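 active = inhibition above the mean of all tested compounds plus 3 SD, set per campaign, cut at about 35% in these data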;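 note: 0% = DMSO wells and 100% = thioflavine S control wells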
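Test system: hepatitis C virus NS3 helicase domain fragment enzyme. Also added: annealed dual-labelled DNA beacon duplex, ATP-started. Timing: 60 min unwinding reaction at 25 °C after ATP addition. Technique: Cy5 fluorescence. Measure: % inhibition of unwinding.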
EBNA-1 inh: blocks EBNA-1 binding to DNA; EBNA-1 DNA binding, fluorescence polarization; inhibition, % at 14.8 µM; 300,000 compounds, 0.34% hits; AID 1950; in the data active = inhibition above about 28%
Active calls of the source: *. Only some compounds are listed: those with a hit (about 1.9% of all), similar ones and a draw of the others.

COc1ccc(N2CCN(C(=O)CSc3ccc([N+](=O)[O-])cc3)CC2)cc1 was read as ZTA DNA inh -3, PP1 inh -1, core dimer inh 12, NS3 helicase inh -5 and EBNA-1 inh -15.
Screening Cc1ccc(/C=C2\CCC3=C2OC(N)=C(C#N)C3c2ccc(C)cc2)cc1 (stereo not given) returned ZTA DNA inh 17, PP1 inh 10, core dimer inh 76*, NS3 helicase inh 32 and EBNA-1 inh -11.
For Oc1c(C(c2cccs2)N2CCN(c3ccccc3)CC2)ccc2cccnc12 (stereo not given) the results were ZTA DNA inh -8, PP1 inh 19*, core dimer inh 2, NS3 helicase inh 8 and EBNA-1 inh -10.
For O=S(=O)(c1ccc(F)cc1)N1CCN(c2nc(-c3cccnc3)nc3ccccc23)CC1 the results were ZTA DNA inh 7 and PP1 inh 17*.
Screening Cc1ccc(C2=NN=C(NC(=O)CSc3nnc4c5ccccc5n(C)c4n3)SC2)cc1 returned ZTA DNA inh 26, PP1 inh 22*, core dimer inh 15, NS3 helicase inh 53* and EBNA-1 inh 8.
`CCOc1ccccc1N1Cc2ccccc2C1` gave ZTA DNA inh -5, PP1 inh 11, core dimer inh 54*, NS3 helicase inh 9 and EBNA-1 inh 5.
Cc1ccc(NC(=O)COC(=O)c2ccc3c(c2)OCO3)c(C)c1 was read as ZTA DNA inh 10, PP1 inh 0, core dimer inh 0, NS3 helicase inh 4 and EBNA-1 inh 19.
Cc1ccc(NC(=O)c2c3c(nc4ccccc24)CCC3)cc1S(=O)(=O)N(C)C was read as ZTA DNA inh -4, PP1 inh 5, core dimer inh 66*, NS3 helicase inh 16 and EBNA-1 inh 4.
`Cn1ccnc1C(=O)c1ccc(S(=O)(=O)N2CCCC2)cc1` gave ZTA DNA inh 9, PP1 inh -6, core dimer inh 4, NS3 helicase inh 0 and EBNA-1 inh 4.
`CCOc1ccc(N2CC(C(=O)Nc3nnc(Cc4ccc(OC)cc4)s3)CC2=O)cc1` (stereo not given) gave ZTA DNA inh -15, PP1 inh 16*, core dimer inh 17, NS3 helicase inh -6 and EBNA-1 inh -11.
For COc1ccc(C(=O)COC(=O)c2cccnc2Cl)c(OC)c1 the results were ZTA DNA inh 0, PP1 inh 0, core dimer inh 68*, NS3 helicase inh 7 and EBNA-1 inh 0.
C/C(CC(=O)Nc1cccc(C(F)(F)F)c1)=N\NC(=O)c1cnccn1 was read as ZTA DNA inh 10, PP1 inh 1, core dimer inh 6, NS3 helicase inh -1 and EBNA-1 inh 3.
For COC(=O)CSc1ncnc2scc(-c3ccccc3)c12 the results were ZTA DNA inh -5, PP1 inh -4, core dimer inh 1, NS3 helicase inh 0 and EBNA-1 inh -6.
Screening O=C(NCCC1CCCCN1S(=O)(=O)c1cccs1)C(=O)Nc1cccc(F)c1 (stereo not given) returned ZTA DNA inh -1, PP1 inh 0, core dimer inh -1 and EBNA-1 inh -4.
`CC(C)Nc1nc(Cl)nc(Nc2ccccc2)n1` gave ZTA DNA inh -3, PP1 inh -2, core dimer inh -5, NS3 helicase inh 2 and EBNA-1 inh -5.
`NC(=O)CC(NC(=O)c1ccccc1)c1ccc(NCCc2cccc(F)c2)c([N+](=O)[O-])c1` (stereo not given) gave ZTA DNA inh 6, PP1 inh 5, core dimer inh 11 and EBNA-1 inh 6.
CN(CC(=O)Nc1ccc(Cl)c(S(=O)(=O)N2CCOCC2)c1)C(=O)c1ccc(C#N)cc1 was read as ZTA DNA inh -7 and PP1 inh -3.
`Cc1ccc(-c2ccccc2)n1-c1ccc(C(=O)O)cc1` gave ZTA DNA inh -7, PP1 inh -1, core dimer inh -7, NS3 helicase inh 33 and EBNA-1 inh 0.
Screening CN1C(=O)C2(NC(=O)c3ccccc3N2C)c2ccccc21 (stereo not given) returned ZTA DNA inh -7, PP1 inh -2, core dimer inh -7, NS3 helicase inh -5 and EBNA-1 inh 0.
Cc1c(C)c(C)c(C(=O)c2ccc(NC(=O)c3ccccc3C(=O)O)cc2)c(C)c1C was read as ZTA DNA inh 4, PP1 inh 1, core dimer inh 17, NS3 helicase inh -26 and EBNA-1 inh -12.
`COc1c(F)c(F)c(C(=O)Nc2ccccc2N2CCN(C(C)=O)CC2)c(F)c1F` gave ZTA DNA inh -4, PP1 inh 3, core dimer inh 47*, NS3 helicase inh 1 and EBNA-1 inh 5.
Screening COc1ccccc1C(=O)Nc1sc2c(c1C(=O)NCc1ccco1)CCCC2 returned ZTA DNA inh 18, PP1 inh 5, core dimer inh 53*, NS3 helicase inh 2 and EBNA-1 inh 21.
For CCCc1ccc(-c2cc(C(=O)N/N=C/c3ccc([N+](=O)[O-])o3)c3ccccc3n2)cc1 the results were ZTA DNA inh -1, PP1 inh 17*, core dimer inh 26, NS3 helicase inh 10 and EBNA-1 inh -8.
CC(C)Cn1c(-c2ccco2)csc1=Nc1cccnc1 was read as ZTA DNA inh 0, PP1 inh 3, core dimer inh 50*, NS3 helicase inh 31 and EBNA-1 inh 6.
`COc1ccc2c(CC(=O)Nc3ccccc3OC)coc2c1` gave ZTA DNA inh 3, PP1 inh 2, core dimer inh 2, NS3 helicase inh -4 and EBNA-1 inh -13.
`Cc1ccc(-c2cc(C(=O)N/N=C/C=C/c3ccccc3)n[nH]2)s1` gave ZTA DNA inh -37, PP1 inh 15*, core dimer inh -4, NS3 helicase inh -25 and EBNA-1 inh 14.
For CCc1ccc(/C=N/NC(=O)c2cc(-c3ccccc3OC)nc3ccccc23)s1 the results were ZTA DNA inh 21, PP1 inh 6, core dimer inh 56*, NS3 helicase inh -5 and EBNA-1 inh 8.
COC(=O)c1ccc(Oc2coc3cc(OCc4ccc([N+](=O)[O-])cc4)ccc3c2=O)cc1 was read as ZTA DNA inh 5, PP1 inh 2, core dimer inh 68*, NS3 helicase inh 12 and EBNA-1 inh 3.

Screens from PubChem.
